From ChEMBL document CHEMBL1135910, “Beta-C-mannosides as selectin inhibitors” (J Med Chem, 2002) come the findings set out here.

This data set addresses Alpha-1-acid glycoprotein 1 (Homo sapiens, UniProt P02763). Nature of the data set: Ability to inhibit the binding of E-selectin to human recombinant AGP (alpha-1 acid glycoprotein) in a E-selectin assay. The method in brief:
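ELISA read-out. Soluble E-selectin binding to human recombinant AGP bearing five sLex per molecule. Compounds screened at 5 mM, with percent inhibition recorded.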

Each structure is given as a SMILES string.

Sequence of Alpha-1-acid glycoprotein 1 (P02763 whole entry): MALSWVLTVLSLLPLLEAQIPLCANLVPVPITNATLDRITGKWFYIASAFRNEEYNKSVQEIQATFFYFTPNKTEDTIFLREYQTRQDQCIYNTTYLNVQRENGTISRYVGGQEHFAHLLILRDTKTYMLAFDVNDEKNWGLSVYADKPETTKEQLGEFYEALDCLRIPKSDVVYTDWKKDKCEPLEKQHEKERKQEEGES

As to `CC(C)(C)c1ccc(COc2ccsc2C(=O)NCC2OC(CC(=O)N[C@@H](CCC(=O)O)C(=O)O)C(O)C(O)C2O)cc1` (stereo not given in full), the Inhibition was 43%.

Regarding `O=C(O)CC[C@H](NC(=O)CC1OC(CNC(=O)CC(=O)Nc2ccc(Cl)cc2Cl)C(O)C(O)C1O)C(=O)O` (stereo not given in full), the Inhibition worked out at 45%.

Take `C[C@@H](NC(=O)c1ccccc1C(=O)NCC1OC(CC(=O)N[C@@H](CCC(=O)O)C(=O)O)C(O)C(O)C1O)c1ccccc1` (stereo not given in full): the IC50 stood at 5 mM.

Take `Cc1ccc(COc2ccsc2C(=O)NCC2OC(CC(=O)N[C@@H](CCC(=O)O)C(=O)O)C(O)C(O)C2O)cc1` (stereo not given in full): the Inhibition is 42%.

With `CC(=O)N[C@H]1[C@H]([C@H](O)[C@H](O)CO)O[C@@](O[C@H]2[C@@H](O)[C@@H](CO)O[C@@H](O[C@@H]([C@H](O[C@@H]3O[C@@H](C)[C@@H](O)[C@@H](O)[C@@H]3O)[C@H](C=O)NC(C)=O)[C@H](O)CO)[C@@H]2O)(C(=O)O)C[C@@H]1O` [SIALYL LEWIS X], the IC50 amounted to 8 mM.
